Bioassay records deposited in PubChem by several laboratories.
T cruzi repl = inhibitors of intracellular T. cruzi growth, primary screen, luminescence, NIH3T3 host cells; T. cruzi beta-gal in NIH3T3, 90 h; inhibition, % (no concentration beside the values); actives 1.4% (n = 300,000);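 active means mean inhibition across valid replicates above about 55%, limit read from the data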;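 further: signal also drops with host cell toxicity which is not excluded here; higher percent means less beta-gal luminescence so fewer parasites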
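Read-out: Parasite load inhibition, % | Test system: Mouse NIH/3T3 fibroblasts infected with β-gal-expressing T. cruzi Tulahuen C4 | Amount: 5,000 cells/well | Medium: DMEM, 2% fetal bovine serum | Signal: GalScreen β-gal luminescence, detergent lysis, 60 min | Timing: 3 h attach, ≥90 h co-culture | Also added: Tulahuen C4 trypomastigotes, 5000/well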
Beta apoptosis = inhibitors of cytokine-induced beta cell apoptosis, primary screen, luminescence; INS-1E cytokine-induced death, ATP luminescence, 48 h; percent of positive-control rescue, neutral wells zero; protection from apoptosis, % (test concentration not listed); actives 0.8% (n = 300,000);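 active means Every replicate reaches about 75%, or at least half do and their mean reaches it too, limit read from the data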;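 further: higher means more ATP so stronger rescue from cytokine killing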
HIF activator = HIF pathway transcriptional activators, primary screen, cell-based, U2OS HRE-luciferase, luminescence; U2OS HRE-luciferase reporter; normalized: DMSO 0%, desferrioxamine 100%; activation, % at 7.5 µM (by protocol); actives 0.32% (n = 300,000);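 active means mean activation of at least 10% of the iron chelator positive control signal, with at least half of replicates also reaching 10%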
KLF5 inh = KLF5 expression inhibitors, primary screen, DLD-1 cells, luminescence; AID 1700, 2009; actives 0.23% (n = 290,000); DLD-1 KLF5 promoter-luciferase reporter; inhibition, % at 5 µM;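 active means inhibition above a per-plate limit of that plate's mean compound inhibition plus 3 SD, cut at about 60% in these data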;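 further: higher means less KLF5 promoter-driven luciferase light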
A1 inh = caspase 3/7 activation in MEF A1-2A-BIM cells, primary screen, A1 inhibitor project, cell-based, luminescence, HTS; AID 2462, 2010; Caspase-Glo 3/7 luminescence, 3 h; percent of clofoctol response, vehicle zero; actives 0.066% (n = 330,000); caspase activation, % (concentration not given with the values);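 active means over half of replicate activation scores above 10%, or exactly half above 10 with the replicate mean above 10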
Numbers stand for hits; i = inactive; ? = inconclusive; nt = no result shown. Compounds with a hit are over-represented: about 2.3% of the library has one in this group of screens.

SMILES	T cruzi repl	Beta apoptosis	HIF activator	KLF5 inh	A1 inh
CC1CCN(Cc2nnnn2CCCC(=O)N(C)C(C)c2ccccn2)CC1 (stereo unspecified)	i	i	i	i	i
FC(F)(F)c1nnc2c(Sc3ccccc3)nc3ccc(Cl)cc3n12	?	96	i	i	i
CC(=O)N(Cc1ccc(F)cc1)C1=C(NCc2ccccc2)C(=O)c2ccccc2C1=O	67	nt	i	i	nt
COc1ccc(S(=O)(=O)N2CCCCCC2)cc1N(C)S(=O)(=O)c1ccc(Cl)cc1	64	i	i	i	i
Cc1cccc(C)c1NC(=S)N(Cc1ccccc1)Cc1cccnc1	79	i	i	i	i
CC1CCCN(CCCNC(=O)c2cc3c(Cl)nc4ccccc4c3s2)C1 (stereo unspecified)	76.8	i	i	i	i
CCCNC(=O)c1ccc2c(=O)c(O)c(-c3ccc(F)cc3)[nH]c2c1	i	i	i	nt	i
CC(=O)Nc1ccccc1OCC(=O)c1cc(C)n(Cc2cccs2)c1C	i	110.7	i	i	i
CC(C)(C)C(=O)Cn1c(=N)n(Cc2ccccc2Cl)c2ccccc21	57	i	i	i	i
O=C(Nc1nnc(C2=COCCO2)o1)c1cccc([N+](=O)[O-])c1	i	nt	i	i	i
Oc1ccc2ccccc2c1/C=N/Nc1nnc(-c2ncc[nH]2)c2ccccc12	58	107	82	i	i
CCOC(=O)c1sc(NC(=O)Nc2cccc(Cl)c2)cc1C	i	101	i	i	i
C/C(Cn1nnc([N+](=O)[O-])n1)=N\NC(=O)c1ccc(O)cc1	i	i	i	i	i
CC(C)(C)N1C(=O)[C@H]2[C@@H](c3ccc(Br)cc3)N3C(=O)N(c4ccccc4)C(=O)[C@@]3(Cc3ccccc3)[C@H]2C1=O	i	i	i	nt	i
C/C=C/c1ccc(OCCCCN2CC(C)CC(C)C2)c(OC)c1 (stereo unspecified)	55	i	i	i	i
CCCCOC(=O)c1ccc(NC(=S)NC(=O)c2c(Br)c(C)nn2C)cc1	i	i	40.7	i	i
C=CC[N+]1(CC#CCOC(c2ccccc2)c2ccccc2)CCOCC1	i	i	i	i	i
O=C(NC(=S)NNC(=O)c1cnccn1)c1ccc(F)cc1	i	79	i	i	i
O=c1[nH]c(CN2CCN(S(=O)(=O)/C=C/c3ccccc3)CC2)nc2ccccc12	i	i	i	i	i
COc1ccc(-c2nc(C#N)c(NCc3cccnc3)o2)cc1OC	64	i	i	i	i
COc1ccc(C(C(=O)NC2CCCC2)N(C(=O)c2snc(-c3ccc(F)cc3)c2N)c2ccc(F)cc2)cc1 (stereo unspecified)	i	i	i	i	i
COCCn1c(C2CCCCC2)nc2sc3ccccc3c(=O)c2c1=O	55.2	i	i	i	i
O=C(Nc1ccc2c(c1)CN(Cc1ccccc1O)CC2)C1CCCO1 (stereo unspecified)	i	i	i	i	i
O=C(Nc1ccc(Cl)c(Cl)c1)N(Cc1cccnc1)Cc1ccco1	56	i	i	i	i
COc1ccc2oc(C(=O)Nc3ccc(S(=O)(=O)N(C)C4CCN(C)CC4)cc3)c(C)c2c1	60	i	i	i	i
SMILES	T cruzi repl	Beta apoptosis	HIF activator	KLF5 inh	A1 inh
COC(=O)c1c(C)[nH]c(O)c1C=Nc1ccc(C(C)C)cc1	58	i	i	i	i
Cn1nc(C(C)(C)C)cc1C(=O)NCc1cc(F)cc2c1OCOC2	nt	101.7	i	i	i
COc1ccccc1N1CCN(Cc2cnc3ccc(Cl)cn23)CC1	i	nt	i	i	nt
COc1ccc(OC)c(NC(=O)Cc2ccc(NC3=NC4CS(=O)(=O)CC4S3)cc2)c1 (stereo unspecified)	i	i	i	i	nt
c1ccc(-c2cc(-c3nc4ccccc4[nH]3)c3ccccc3n2)cc1	55	i	i	i	i
COc1cccc(/C=N/N2CCN(c3ccncc3S(=O)(=O)N3CCCCC3)CC2)c1	65.7	i	i	i	i
COc1ccc(CCn2c(-c3cc([N+](=O)[O-])cc([N+](=O)[O-])c3)nc3nc4ccccc4nc32)cc1	57	i	i	i	i
Cc1cccc(/C=C/C(=O)c2ccc(NC3=NCCCS3)cc2)c1	55.5	i	i	i	i
CN1CCN(S(=O)(=O)c2cccc(C(=O)Oc3ccccc3Cl)c2)CC1	i	i	i	i	i
CC(=O)NCCC(=O)Nc1cc(S(=O)(=O)N2CCOCC2)ccc1Oc1ccccc1	i	i	i	i	i
COc1cccc(CNC(=O)CCC2CCCN(Cc3ccc4c(c3)CCO4)C2)c1 (stereo unspecified)	i	i	i	i	i
Cc1ccc(-c2nn(-c3ccccc3)cc2CO)cc1	i	i	i	i	i
Cc1ccc(OCc2cc(C(=O)N(C)Cc3cc(C4CC4)n[nH]3)no2)cc1C	i	?	i	i	i
CCOc1ccc(C)cc1S(=O)(=O)n1cnc2ccccc21	i	nt	i	i	i
Cn1c(=NC(=O)CS(=O)(=O)c2ccccc2)sc2ccccc21	i	nt	i	nt	i
COCCCN(Cc1cccs1)S(=O)(=O)c1csc(C(N)=O)c1	i	i	nt	i	i
COc1ccc(/C=N/NC(=O)c2nc(-c3ccccc3)n(-c3ccccc3)n2)cc1	i	i	i	i	i
CCCCc1nc2cc(C(=O)N3CCCCC3CCNC(C)=O)ccc2o1 (stereo unspecified)	i	i	i	i	i
COc1ccc(CN(C(=O)c2ccc(-c3ccccc3)[nH]2)C(C(=O)NC(C)(C)C)c2ccncc2)cc1 (stereo unspecified)	58.5	i	i	i	i
C=CCc1cc(Cl)ccc1OCCNCCN1CCOCC1	73	i	i	i	i
Cc1ccc(S(=O)(=O)/N=C2/C=C(Sc3ncn[nH]3)C(=O)c3ccccc32)c(C)c1	nt	128.5	nt	i	i
CC(=O)Nc1ccc(S(=O)(=O)N2c3ccccc3C(C)=CC2(C)C)cc1	i	i	i	92.5	i
CCC(=O)OCCNc1cc(Sc2nccn2C)c2nonc2c1[N+](=O)[O-]	55.2	i	i	i	i
CCOc1ccc(C(=O)NNC(=O)C2CC(=O)N(c3ccc(C)cc3)C2)cc1 (stereo unspecified)	i	i	i	nt	i
Cc1nn(CC(=O)N2CCCC2)c(=O)c2cc3cc(F)ccc3n12	i	i	i	i	i
SMILES	T cruzi repl	Beta apoptosis	HIF activator	KLF5 inh	A1 inh
Nc1ccc(-c2nc3ccccc3[nH]2)cc1	i	nt	nt	i	i
Oc1c(Cl)cc(Cl)cc1/C=N/Nc1ncc(Br)cn1	i	86	i	i	i
CN(C(=O)CSc1nc2ccccc2n1C)C1CCS(=O)(=O)C1 (stereo unspecified)	nt	i	nt	nt	i
O=[N+]([O-])c1cc(Br)c(OCc2nnc(-c3ccccc3)o2)c(Br)c1	67	i	i	i	i
CC[C@@H]1C/C=C\Cc2ccccc2[C@@H](C(=O)C[C@@H](O)CC(C)=O)OC1=O	nt	i	nt	nt	i
CC(=O)NC(c1cccs1)c1cc([N+](=O)[O-])c2cccnc2c1O (stereo unspecified)	i	90	18	i	i
CC(=O)c1ccc(C(=O)N2CCCC(Nc3ccc(C(C)C)cc3)C2)s1 (stereo unspecified)	i	i	13	i	i
CCCC[C@@H]1CCCO[C@@](C(=O)NCc2ccc(C)o2)(C(F)(F)F)C1	i	i	i	nt	i
